Reference: ChEMBL document CHEMBL1914423, “New imidazo[2,1-b]thiazole derivatives: synthesis, in vitro anticancer evaluation, and in silico studies” (Eur J Med Chem, 2011)

Experiments:
Type in all cases: functional
K562 = assay: Anticancer activity against human K562 cells after 48 hrs by SRB assay; conditions: K562, 48 h
Summary of the method: (§1)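 NCI five-dose screen. Cells in RPMI 1640 with 5% FBS and 2 mM L-glutamine, seeded at 5000–40,000 cells/well according to doubling time, then pre-incubated 24 h at 37 °C in 5% CO2. Drugs dissolved in DMSO, five concentrations by 10-fold or 1/2-log dilution. Cells fixed with TCA, SRB-stained, A515 read. IC50 solved from [(Ti−Tz)/(C−Tz)]×100 = 50.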

MOLT-4 = assay: Anticancer activity against human MOLT4 cells after 48 hrs by SRB assay; conditions: MOLT-4, 48 h
SR = assay: Anticancer activity against human SR cells after 48 hrs by SRB assay
Summary of the method: (§2)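 NCI-60 five-dose mode: cells in RPMI 1640 with 5% FBS and 2 mM glutamine, plated at 5000–40,000 cells/well, and preincubated 24 h, with time-zero plates TCA-fixed. Drug given at five concentrations (10-fold or ½-log serial dilutions). Cold TCA fixation 60 min at 4 °C, SRB stain, Tris solubilization, A515. IC50 taken where [(Ti−Tz)/(C−Tz)]×100 = 50.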

A549 = assay: Anticancer activity against human A549 cells after 48 hrs by SRB assay; conditions: A549, 48 h; summary of the method: as §1
EKVX = assay: Anticancer activity against human EKVX cells after 48 hrs by SRB assay; summary of the method: as §1
HOP-92 = assay: Anticancer activity against human HOP92 cells after 48 hrs by SRB assay; conditions: HOP-92, 48 h; summary of the method: as §1
NCI-H322M = assay: Anticancer activity against human NCI-H322M cells after 48 hrs by SRB assay
NCI-H522 = assay: Anticancer activity against human NCI-H522 cells after 48 hrs by SRB assay; conditions: NCI-H522, 48 h
COLO 205 = assay: Anticancer activity against human COLO205 cells after 48 hrs by SRB assay; conditions: COLO 205, 48 h; summary of the method: as §1
HCC 2998 = assay: Anticancer activity against human HCC2998 cells after 48 hrs by SRB assay; conditions: HCC 2998, 48 h; summary of the method: as §1
HCT-116 = assay: Anticancer activity against human HCT116 cells after 48 hrs by SRB assay; conditions: HCT-116, 48 h; summary of the method: as §1
KM12 = assay: Anticancer activity against human KM12 cells after 48 hrs by SRB assay; conditions: KM12, 48 h; summary of the method: as §1
SF-295 = assay: Anticancer activity against human SF295 cells after 48 hrs by SRB assay; conditions: SF-295, 48 h
SNB-75 = assay: Anticancer activity against human SNB75 cells after 48 hrs by SRB assay; conditions: SNB-75, 48 h
U-251 = assay: Anticancer activity against human U251 cells after 48 hrs by SRB assay; conditions: U-251, 48 h; summary of the method: as §2
M14 = assay: Anticancer activity against human M14 cells after 48 hrs by SRB assay; conditions: M14, 48 h; summary of the method: as §1
MDA-MB-435 = assay: Anticancer activity against human MDA-MB-435 cells after 48 hrs by SRB assay; conditions: MDA-MB-435, 48 h; summary of the method: as §1
SK-MEL-2 = assay: Anticancer activity against human SK-MEL-2 cells after 48 hrs by SRB assay; conditions: SK-MEL-2, 48 h
OVCAR-3 = assay: Anticancer activity against human OVCAR3 cells after 48 hrs by SRB assay; conditions: OVCAR-3, 48 h
A498 = assay: Anticancer activity against human A498 cells after 48 hrs by SRB assay; conditions: A498, 48 h; summary of the method: as §1
ACHN = assay: Anticancer activity against human ACHN cells after 48 hrs by SRB assay; summary of the method: as §1
RXF 393 = assay: Anticancer activity against human RXF393 cells after 48 hrs by SRB assay; conditions: RXF 393, 48 h
TK-10 = assay: Anticancer activity against human TK10 cells after 48 hrs by SRB assay; conditions: TK-10, 48 h; summary of the method: as §2
PC-3 = assay: Anticancer activity against human PC3 cells after 48 hrs by SRB assay; conditions: PC-3, 48 h
DU-145 = assay: Anticancer activity against human DU145 cells after 48 hrs by SRB assay; conditions: DU-145, 48 h; summary of the method: as §1
MCF7 = assay: Anticancer activity against human MCF7 cells after 48 hrs by SRB assay; conditions: MCF7, 48 h; summary of the method: as §1
MDA-MB-231 = assay: Anticancer activity against human MDA-MB-231 cells after 48 hrs by SRB assay; conditions: MDA-MB-231, 48 h; summary of the method: as §1
[1] = Anticancer activity against human Hs 578T cells after 48 hrs by SRB assay; summary of the method: as §1
T47D = assay: Anticancer activity against human T47D cells after 48 hrs by SRB assay; summary of the method: as §2
MDA-MB-468 = assay: Anticancer activity against human MDA-MB-468 cells after 48 hrs by SRB assay; conditions: MDA-MB-468, 48 h
[2] = read-out: LC50 (the source's name)

SMILES: O=C(NCCNc1nccc(-c2c(-c3cccc(O)c3)nc3sccn23)n1)Nc1cccc(C(F)(F)F)c1
- GI50 (K562): 3.42 µM
- TGI (K562): 57.1 µM
- CC50 (K562; [2]): > 100 µM
- GI50 (MOLT-4): 3.6 µM
- TGI (MOLT-4): 14.6 µM
- CC50 (MOLT-4; [2]): > 100 µM
- GI50 (SR): 6.08 µM
- TGI (SR): 40 µM
- CC50 (SR; [2]): > 100 µM
- GI50 (A549): 2.98 µM
- LC50 (concentration giving 50% net tumour cell kill) (A549): > 100 µM
- TGI (A549): 8.44 µM
- GI50 (EKVX): 4.16 µM
- LC50 (EKVX): > 100 µM
- TGI (EKVX): 36.6 µM
- GI50 (HOP-92): 2.19 µM
- TGI (HOP-92): 9.38 µM
- CC50 (HOP-92; [2]): > 100 µM
- GI50 (NCI-H322M): 6.13 µM
- TGI (NCI-H322M): 26 µM
- CC50 (NCI-H322M; [2]): > 100 µM
- GI50 (NCI-H522): 2.11 µM
- TGI (NCI-H522): 5 µM
- CC50 (NCI-H522; [2]): 20.9 µM
- GI50 (COLO 205): 3.36 µM
- TGI (COLO 205): 12 µM
- CC50 (COLO 205; [2]): 59.5 µM
- GI50 (HCC 2998): 2.68 µM
- TGI (HCC 2998): 5.77 µM
- CC50 (HCC 2998; [2]): 74.9 µM
- GI50 (HCT-116): 3.58 µM
- TGI (HCT-116): 11.5 µM
- CC50 (HCT-116; [2]): 74.3 µM
- GI50 (KM12): 2.78 µM
- TGI (KM12): 6.98 µM
- CC50 (KM12; [2]): 29.9 µM
- GI50 (SF-295): 4.16 µM
- TGI (SF-295): 29.7 µM
- CC50 (SF-295; [2]): > 100 µM
- GI50 (SNB-75): 2.5 µM
- TGI (SNB-75): 12.7 µM
- CC50 (SNB-75; [2]): 62.5 µM
- GI50 (U-251): 4.95 µM
- TGI (U-251): 23.6 µM
- CC50 (U-251; [2]): > 100 µM
- GI50 (M14): 1.79 µM
- TGI (M14): 3.39 µM
- CC50 (M14; [2]): 6.41 µM
- GI50 (MDA-MB-435): 2.04 µM
- TGI (MDA-MB-435): 4.94 µM
- CC50 (MDA-MB-435; [2]): 41 µM
- GI50 (SK-MEL-2): 2.8 µM
- TGI (SK-MEL-2): 6.07 µM
- CC50 (SK-MEL-2; [2]): 36 µM
- GI50 (OVCAR-3): 5.52 µM
- TGI (OVCAR-3): 22.7 µM
- CC50 (OVCAR-3; [2]): 87.3 µM
- GI50 (A498): 7.33 µM
- TGI (A498): 32.6 µM
- CC50 (A498; [2]): > 100 µM
- GI50 (ACHN): 5.79 µM
- TGI (ACHN): 45.7 µM
- CC50 (ACHN; [2]): > 100 µM
- GI50 (RXF 393): 2.41 µM
- TGI (RXF 393): 5.1 µM
- CC50 (RXF 393; [2]): 12.9 µM
- GI50 (TK-10): 3.66 µM
- TGI (TK-10): 11.1 µM
- CC50 (TK-10; [2]): 94.5 µM
- GI50 (PC-3): 2.94 µM
- TGI (PC-3): 12.6 µM
- CC50 (PC-3; [2]): > 100 µM
- GI50 (DU-145): 5.37 µM
- TGI (DU-145): 30 µM
- CC50 (DU-145; [2]): > 100 µM
- GI50 (MCF7): 3.57 µM
- TGI (MCF7): 16 µM
- CC50 (MCF7; [2]): 78.1 µM
- GI50 (MDA-MB-231): 3.52 µM
- TGI (MDA-MB-231): 12.3 µM
- CC50 (MDA-MB-231; [2]): > 100 µM
- GI50 [1]: 3.56 µM
- TGI [1]: 17.8 µM
- CC50 [1, 2]: > 100 µM
- GI50 (T47D): 6.52 µM
- TGI (T47D): 25.6 µM
- CC50 (T47D; [2]): 97.1 µM
- GI50 (MDA-MB-468): 1.67 µM
- TGI (MDA-MB-468): 3.33 µM
- CC50 (MDA-MB-468; [2]): 6.67 µM
